ChEMBL document CHEMBL3414461, “Clerodane type diterpene as a novel antifungal agent from Polyalthia longifolia var. pendula” (Eur J Med Chem, 2015)
In brackets after ≈: the same amount, converted by molar mass. Activity calls are given as the source filed them. The calls are words filed in the database; no cut-off is given here.

Legend:
Candida albicans [1] = test: Antifungal activity against Candida albicans NCIM 3471 after 24 to 48 hrs by microbroth dilution method; type: functional
Outline: (§1)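 Broth microdilution per CLSI. DMSO stock diluted 1:40 in YPG medium, then two-fold serial dilution across […] range. Inoculum: log-phase yeast cells (~2 × 10^4 cfu/mL) grown in YPG broth, or spores for phytopathogens. Incubated 24–48 h; growth read as absorbance at 600 nm. MIC is the lowest concentration giving >90% growth inhibition versus control; IC50 is the concentration giving 50% inhibition.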

Aspergillus niger = test: Antifungal activity against Aspergillus niger NCIM 628 after 24 to 48 hrs by microbroth dilution method; type: functional; outline: as §1
Candida albicans [2] = test: Antifungal activity against Candida albicans NCIM 3557 assessed as inhibition of 50% germ tube formation; type: functional
Fusarium oxysporum = test: Antifungal activity against Fusarium oxysporum NCIM 1043 after 24 to 48 hrs by microbroth dilution method; type: functional; outline: as §1
[3] = Cytotoxicity against sheep RBC assessed as haemolytic activity at 1200 uM after 2 hrs by spectrophotometry; type: cell-based, Ovis aries, Erythrocyte; details: sheep red blood cells, read-out: Activity
Outline: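 Sheep RBCs washed with PBS (pH 7.0), resuspended to a 4% suspension, mixed 1:1 with PBS containing test compound. Incubated 37 °C for 2 h, centrifuged 2000 rpm for 5 min, supernatant absorbance read at 545 nm. PBS set as 0% lysis and 0.1% Triton X-100 as 100%. Percent haemolysis calculated relative to these; triplicates averaged.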

Aspergillus fumigatus = test: Antifungal activity against Aspergillus fumigatus NCIM 902 after 24 to 48 hrs by microbroth dilution method; type: functional; outline: as §1
Neurospora crassa = test: Antifungal activity against Neurospora crassa NCIM 870 after 24 to 48 hrs by microbroth dilution method; type: functional; outline: as §1
Cryptococcus neoformans = test: Antifungal activity against Cryptococcus neoformans NCIM 3542 after 24 to 48 hrs by microbroth dilution method; type: functional; outline: as §1
Candida albicans [4] = test: Antifungal activity against Candida albicans NCIM 3557 after 24 to 48 hrs by microbroth dilution method; type: functional; outline: as §1
Nakaseomyces glabratus = test: Antifungal activity against Candida glabrata NCIM 3237 after 24 to 48 hrs by microbroth dilution method; type: functional; outline: as §1
Candida albicans [5] = test: Induction of ROS generation in Candida albicans NCIM 3557 at 25.2 to 100.6 uM after 60 mins by DCFH-DA staining-based fluorescence assay; type: functional, organism-based
Candida albicans [6] = test: Induction of ROS generation in Candida albicans NCIM 3557 at 50.3 to 201.2 uM after 200 mins by DHR123 staining-based fluorescence assay; type: functional, organism-based
Outline: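 1×10^6 C. albicans NCIM3557 cells grown in YPG broth with compound at 37 °C for 200 min. Cells washed, then DHR123 added at […] final (from ethanol stock) in PBS for 30 min. Cells washed, resuspended in PBS, and fluorescence read (ex 480/em 525 nm) by epifluorescence microscopy. Untreated cells served as negative control and H2O2-treated cells as positive control.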

Row | MIC90 (Candida albicans [1]) | MIC90 (Aspergillus niger) | Concentration for 50% inhibition of germ tube formation (IC50) (Candida albicans [2]) | MIC90 (Fusarium oxysporum) | MIC90 (Aspergillus fumigatus) | MIC90 (Neurospora crassa) | MIC90 (Cryptococcus neoformans) | MIC90 (Candida albicans [4]) | MIC90 (Nakaseomyces glabratus) | SMILES | hemolysis at 2 h, 1200 µM [3] | Activity (Candida albicans [5]) | Activity (Candida albicans [6])
1 | > 600 µM | > 600 µM | 153.1 µM | > 600 µM | > 600 µM | > 600 µM | > 600 µM | > 600 µM | > 600 µM | CC1=CCC[C@@H]2[C@@](C)(CCC3=CC(=O)OC3OC(=O)OC(C)(C)C)[C@H](C)CC[C@@]12C (mixture of isomers) | < 15% | – | –
2 | > 600 µM | > 600 µM | 191.6 µM | > 600 µM | > 600 µM | > 600 µM | > 600 µM | > 600 µM | > 600 µM | C[C@@H]1CC[C@]2(C)[C@H](CC[C@@H]3O[C@@]32C)[C@@]1(C)CCC1=CC(=O)O[C@@H]1O | < 15% | – | –
3 | > 600 µM | > 600 µM | 177.8 µM | > 600 µM | > 600 µM | > 600 µM | > 600 µM | > 600 µM | > 600 µM | CC(=O)OC1OC(=O)C=C1CC[C@@]1(C)[C@H](C)CC[C@@]2(C)C(C)=CCC[C@H]12 (mixture of isomers) | < 15% | – | –
4 | 805 µM (≈ 256 µg/mL) | 805 µM (≈ 256 µg/mL) | 25.14 µM | 805 µM (≈ 256 µg/mL) | 805 µM (≈ 256 µg/mL) | 201 µM (≈ 64.1 µg/mL) | 101 µM (≈ 32 µg/mL) | 50.3 µM (≈ 16 µg/mL) | 805 µM (≈ 256 µg/mL) | CC1=CCC[C@@H]2[C@@](C)(CCC3=CC(=O)O[C@@H]3O)[C@H](C)CC[C@@]12C | < 15% | Active | Active
